Results from ChEMBL document CHEMBL1932953, “New anthranilic acid based antagonists with high affinity and selectivity for the human cholecystokinin receptor 1 (hCCK1-R)” (J Med Chem, 2011).
The source made the active and inactive calls. The calls are words filed in the database; no cut-off is given here.

What was measured:
[1] = Displacement of [125I]-BH-CCK8 from CCK2 receptor in Hartley guinea pig cerebral cortex after 120 hrs by gamma-counting; format: tissue-based, Cavia porcellus; details: in the assay text read “after 120 mins” for “after 120 hrs”
Outline: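 Cortical membranes (0.5 mg protein/ml) are incubated with 25 pM [125I]BH-CCK-8 for 120 min at 25 °C. The buffer is 10 mM Hepes, 118 mM NaCl, 4.7 mM KCl, 5 mM MgCl2, 1 mM EGTA, pH 6.5, with 0.2 mg/mL bacitracin. Samples are vacuum-filtered on GF/B and gamma-counted, with nonspecific binding defined with 1 μM CCK-8. IC50 comes from curve fitting, or ISB% is taken at the top concentration tested.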

[2] = target: T1, Cholecystokinin receptor type A (Rattus norvegicus, UniProt P30551); assay: Displacement of [125I]-BH-CCK8 from CCK1 receptor in Sprague-Dawley rat pancreatic acini after 120 hrs by gamma-counting; details: in the assay text read “after 30 mins” for “after 120 hrs”
T1 sequence (P30551 whole entry): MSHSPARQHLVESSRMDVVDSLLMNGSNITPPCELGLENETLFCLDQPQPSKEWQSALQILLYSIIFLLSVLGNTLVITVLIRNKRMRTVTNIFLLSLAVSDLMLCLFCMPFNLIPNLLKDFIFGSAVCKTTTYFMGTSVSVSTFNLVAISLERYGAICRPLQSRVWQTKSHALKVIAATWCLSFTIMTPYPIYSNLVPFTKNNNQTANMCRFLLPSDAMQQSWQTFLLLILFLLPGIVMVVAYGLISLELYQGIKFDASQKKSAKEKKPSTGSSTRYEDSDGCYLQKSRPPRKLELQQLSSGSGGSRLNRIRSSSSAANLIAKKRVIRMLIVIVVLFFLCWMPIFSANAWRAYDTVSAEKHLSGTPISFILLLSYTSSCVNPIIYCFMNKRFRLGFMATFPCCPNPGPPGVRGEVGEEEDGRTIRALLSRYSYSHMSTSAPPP
Outline: (§1)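 Rats fasted 18–24 h with free water. Acini isolated by enzymatic digestion are incubated with 25 pM [125I]BH-CCK-8 and competitors at 37 °C for 30 min in a shaking bath. Ice-cold Hepes-Ringer pH 7.4 is added, the tubes are centrifuged 5 min at 12500g, and pellet radioactivity is counted. IC50 comes from curve fitting, or ISB% is taken at the top concentration tested.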

[3] = target: T2, Cholecystokinin receptor type A (Homo sapiens, UniProt P32238); assay: Displacement of [125I]BH-(Thr,-Nle)-CCK-9 from human CCK1 receptor expressed in COS-7 cells after 60 mins by gamma counting; format: cell-based
T2 sequence (P32238 whole entry): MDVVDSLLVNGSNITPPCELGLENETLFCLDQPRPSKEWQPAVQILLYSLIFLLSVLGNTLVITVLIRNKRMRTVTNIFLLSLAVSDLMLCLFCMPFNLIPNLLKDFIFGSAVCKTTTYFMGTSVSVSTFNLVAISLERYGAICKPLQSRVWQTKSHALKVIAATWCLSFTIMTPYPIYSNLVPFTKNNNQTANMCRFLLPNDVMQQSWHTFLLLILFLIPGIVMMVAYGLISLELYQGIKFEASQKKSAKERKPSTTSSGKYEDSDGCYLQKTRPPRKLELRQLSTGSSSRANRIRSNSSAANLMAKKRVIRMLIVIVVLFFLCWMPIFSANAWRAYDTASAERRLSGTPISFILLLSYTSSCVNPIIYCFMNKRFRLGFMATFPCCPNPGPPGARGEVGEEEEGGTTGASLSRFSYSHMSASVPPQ

[4] = target: T3, Gastrin/cholecystokinin type B receptor (Homo sapiens, UniProt P32239); assay: Displacement of [125I]BH-(Thr,-Nle)-CCK-9 from human CCK2 receptor expressed in COS-7 cells after 60 mins by gamma counting; format: cell-based
T3 sequence (P32239 whole entry): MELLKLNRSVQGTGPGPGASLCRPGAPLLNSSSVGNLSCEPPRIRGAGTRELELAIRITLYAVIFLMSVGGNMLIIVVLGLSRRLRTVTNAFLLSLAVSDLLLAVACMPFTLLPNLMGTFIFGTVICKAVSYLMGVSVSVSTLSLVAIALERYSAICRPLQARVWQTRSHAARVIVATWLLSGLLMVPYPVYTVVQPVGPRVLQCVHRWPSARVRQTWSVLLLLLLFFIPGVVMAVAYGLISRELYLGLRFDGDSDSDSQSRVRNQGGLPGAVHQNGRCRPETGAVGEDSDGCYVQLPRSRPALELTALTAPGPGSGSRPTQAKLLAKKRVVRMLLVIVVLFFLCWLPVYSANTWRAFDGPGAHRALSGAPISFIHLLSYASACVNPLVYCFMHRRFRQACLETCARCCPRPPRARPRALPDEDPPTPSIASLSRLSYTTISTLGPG

[5] = Antagonist activity at CCK1 receptor in Hartley guinea pig gall bladder assessed as inhibition of CCK8-induced contraction; format: functional, tissue-based, Cavia porcellus
Outline: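 Circular smooth-muscle strips (about 3 mm × 15 mm) in Krebs–Henseleit at 32 °C, gassed 95% O2/5% CO2, resting tension 0.5 g, isometric recording. After 60 min equilibration with washes every 15 min, antagonist or vehicle is given 5 min before a submaximal (70–80%) CCK-8 concentration. Response is % inhibition of contraction, and IC50 comes from the regression line.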

[6] = target: T4, Cholecystokinin receptor type A (Homo sapiens) (UniProt P32238); assay: Antagonist activity at human CCK1 receptor expressed in COS7 cells assessed as inhibition of (Thr,Nle)-CCK9-induced inositol phosphate production using myo-2-[3H]inositol after 60 mins by scintillation counting; format: functional, cell-based; details: COS-7
T4 sequence (whole entry): T2 sequence (P32238 whole entry)
Outline: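 COS-7 cells transiently transfected (DEAE-dextran) with receptor cDNA are labelled overnight with 2 μCi/ml myo-2-[3H]inositol. They are preincubated 30 min in DMEM with 20 mM LiCl at 37 °C, then incubated 60 min at 37 °C in PI buffer pH 7.45 with ligands at various concentrations. Inositol phosphates are separated on Dowex AG 1-X8 formate columns and counted by β scintillation.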

[7] = target: T2, Cholecystokinin receptor type A; assay: Displacement of [3H]-SR-27897 from wild type human CCK1 receptor expressed in COS7 cells after 60 mins […]; format: cell-based, COS-7
Outline: (§2)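 Wild-type or mutant receptor cDNA in pRFE-Neo (2 μg/plate) was transiently transfected into COS-7 cells by modified DEAE-dextran, and cells were replated 24 h later. After about 24 h more, cells were incubated 60 min at 37 °C in DMEM with 0.1% BSA, 1.83 nM [3H]SR-27,897 and competitors. Cells were washed in cold PBS with 2% BSA, lysed in 0.1 N NaOH, and counted by scintillation. Values are mean ± SEM, at least three experiments in duplicate.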

[8] = target: Cholecystokinin receptor type A (Homo sapiens, UniProt P32238, W39A); assay: Displacement of [3H]-SR-27897 from human CCK1 W39A mutant receptor expressed in COS7 cells after 60 mins […]; format: cell-based, COS-7; outline: as §2
Chain of Cholecystokinin receptor type A (Homo sapiens, UniProt P32238, W39A) (P32238 whole entry W39A): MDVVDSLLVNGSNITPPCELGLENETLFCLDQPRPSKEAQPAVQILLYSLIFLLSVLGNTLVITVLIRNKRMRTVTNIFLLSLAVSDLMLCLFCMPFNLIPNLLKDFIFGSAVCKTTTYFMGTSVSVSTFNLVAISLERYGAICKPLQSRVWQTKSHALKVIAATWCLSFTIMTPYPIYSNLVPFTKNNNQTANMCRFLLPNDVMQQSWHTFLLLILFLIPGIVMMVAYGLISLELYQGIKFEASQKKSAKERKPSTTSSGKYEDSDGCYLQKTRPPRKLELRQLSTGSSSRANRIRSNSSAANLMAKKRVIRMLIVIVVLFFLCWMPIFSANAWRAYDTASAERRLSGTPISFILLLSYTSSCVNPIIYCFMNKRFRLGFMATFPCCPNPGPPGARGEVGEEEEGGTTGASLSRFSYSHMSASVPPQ

[9] = target: Cholecystokinin receptor type A (Homo sapiens, UniProt P32238, F107A); assay: Displacement of [3H]-SR-27897 from human CCK1 F107A mutant receptor expressed in COS7 cells after 60 mins […]; format: cell-based, COS-7; outline: as §2
Chain of Cholecystokinin receptor type A (Homo sapiens, UniProt P32238, F107A) (P32238 whole entry F107A): as the sequence (P32238 whole entry W39A) above, with A39W, F107A counted along it

[10] = target: Cholecystokinin receptor type A (Homo sapiens, UniProt P32238, M195A); assay: Displacement of [3H]-SR-27897 from human CCK1 M195A mutant receptor expressed in COS7 cells after 60 mins […]; format: cell-based, COS-7; outline: as §2
Chain of Cholecystokinin receptor type A (Homo sapiens, UniProt P32238, M195A) (P32238 whole entry M195A): as the sequence (P32238 whole entry W39A) above, with A39W, M195A counted along it

[11] = target: Cholecystokinin receptor type A (Homo sapiens, UniProt P32238, R197A); assay: Displacement of [3H]-SR-27897 from human CCK1 R197A mutant receptor expressed in COS7 cells after 60 mins […]; format: cell-based, COS-7; outline: as §2
Chain of Cholecystokinin receptor type A (Homo sapiens, UniProt P32238, R197A) (P32238 whole entry R197A): as the sequence (P32238 whole entry W39A) above, with A39W, R197A counted along it

[12] = target: Cholecystokinin receptor type A (Homo sapiens, UniProt P32238, R336A); assay: Displacement of [3H]-SR-27897 from human CCK1 R336A mutant receptor expressed in COS7 cells after 60 mins […]; format: cell-based, COS-7; outline: as §2
Chain of Cholecystokinin receptor type A (Homo sapiens, UniProt P32238, R336A) (P32238 whole entry R336A): as the sequence (P32238 whole entry W39A) above, with A39W, R336A counted along it

[13] = target: Cholecystokinin receptor type A (Homo sapiens, UniProt P32238, F330A); assay: Displacement of [3H]-SR-27897 from human CCK1 F330A mutant receptor expressed in COS7 cells after 60 mins […]; format: cell-based, COS-7; outline: as §2
Chain of Cholecystokinin receptor type A (Homo sapiens, UniProt P32238, F330A) (P32238 whole entry F330A): as the sequence (P32238 whole entry W39A) above, with A39W, F330A counted along it

[14] = target: Cholecystokinin receptor type A (Homo sapiens, UniProt P32238, I352A); assay: Displacement of [3H]-SR-27897 from human CCK1 I352A mutant receptor expressed in COS7 cells after 60 mins […]; format: cell-based, COS-7; outline: as §2
Chain of Cholecystokinin receptor type A (Homo sapiens, UniProt P32238, I352A) (P32238 whole entry I352A): as the sequence (P32238 whole entry W39A) above, with A39W, I352A counted along it

[15] = target: T2, Cholecystokinin receptor type A; assay: Displacement of [125I]-BH-JMV-179 from wild type human CCK1 receptor expressed in COS7 cells after 60 mins by gamma counting; format: cell-based, COS-7
Outline: (§3)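 Transiently transfected COS-7 cells (DMEM, 5% FCS, 37 °C, 5% CO2) were given 2 μg/plate pRFE-Neo vector carrying wild-type or mutant receptor cDNA by modified DEAE-dextran, then replated after 24 h. About 24 h later, cells were washed (PBS pH 6.95, 0.1% BSA) and incubated 60 min at 37 °C with 71 pM 125I-BH-(Thr,Nle)CCK-9 ± competitors. After cold washes, cells were lysed in 0.1 N NaOH and gamma-counted.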

[16] = target: Cholecystokinin receptor type A (Homo sapiens, UniProt P32238, N333A); assay: Displacement of [125I]-BH-JMV-179 from human CCK1 receptor N333A mutant expressed in COS7 cells after 60 mins by gamma counting; format: cell-based, COS-7; outline: as §3
Chain of Cholecystokinin receptor type A (Homo sapiens, UniProt P32238, N333A) (P32238 whole entry N333A): as the sequence (P32238 whole entry W39A) above, with A39W, N333A counted along it

Cavia porcellus [17] = assay: Inhibition of CCK8-induced gall bladder contraction in iv dosed Hartley guinea pig administered 2 mins before CCK8 challenge; format: functional; details: read-out: ID50 (the source's name)
Outline: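 Male Hartley guinea pigs (400–450 g) are fasted 48 h and anaesthetised with urethane 1.5 g/kg ip. Jugular vein and trachea are cannulated. Test agents are given iv at different doses 2 min before CCK-8 10 ng/kg iv. The read-out is % reduction of contraction area, and […] comes from the regression of inhibition against log dose.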

[18] = Apparent selectivity index, ratio of IC50 for CCK2 receptor in Hartley guinea pig cerebral cortex to IC50 for CCK1 receptor in Sprague-Dawley rat pancreatic acini; format: tissue-based
Homo sapiens = species on record: Homo sapiens; assay: Apparent selectivity index, ratio of Ki for human CCK2 receptor to Ki for human CCK1 receptor
Cavia porcellus [19] = species on record: Cavia porcellus; assay: Displacement of [125I]-BH-CCK8 from CCK2 receptor in Hartley guinea pig cerebral cortex at 30 uM […] by gamma-counting; format: tissue-based
[20] = target: T5, Cholecystokinin receptor type A (Rattus norvegicus) (UniProt P30551); assay: Displacement of [125I]-BH-CCK8 from CCK1 receptor in Sprague-Dawley rat pancreatic acini at 3 uM after 120 hrs by gamma-counting; details: in the assay text read “after 30 mins” for “after 120 hrs”; outline: as §1
T5 sequence (whole entry): T1 sequence (P30551 whole entry)

[21] = target: T5, Cholecystokinin receptor type A (Rattus norvegicus); assay: Displacement of [125I]-BH-CCK8 from CCK1 receptor in Sprague-Dawley rat pancreatic acini at 10 uM after 120 hrs by gamma-counting; details: in the assay text read “after 30 mins” for “after 120 hrs”; outline: as §1

O=C(Nc1ccccc1C(=O)N[C@H](CCc1ccccc1)C(=O)O)c1cc2ccccc2[nH]1
IC50 ([1]; read-out: IC50): 3800 nM | IC50 [2]: 9.5 nM | Ki [3]: 2.3 nM | Ki [4]: 1000 nM | IC50 [5]: 43.9 nM | inhibition [6]: Active | Ki [7]: 5.8 nM | Ki [8]: 3.7 nM | Ki [9]: 3.8 nM | Ki [10]: 7.6 nM | Ki [11]: 19.6 nM | Ki [12]: 522 nM | Ki [13]: 4.9 nM | Ki [14]: 39.1 nM | Ki [15]: 0.32 nM | Ki [16]: 5 nM | ED50 (Cavia porcellus [17]): 0.35 µmol/kg

O=C(Nc1ccccc1C(=O)NC(Cc1ccccc1)C(=O)O)c1cc2ccccc2[nH]1 (racemic)
IC50 ([1]; read-out: IC50): 16400 nM | Ratio IC50 [18]: 83 | Ki [3]: 59.8 nM | Ki [4]: 22000 nM | Ratio Ki (Homo sapiens): 368

O=C(Nc1ccccc1C(=O)NC(CCc1ccccc1)C(=O)NO)c1cc2ccccc2[nH]1 (racemic)
IC50 [2]: 419 nM | inhibition (Cavia porcellus [19]): 37%

NC(=O)C(CCc1ccccc1)NC(=O)c1ccccc1NC(=O)c1cc2ccccc2[nH]1 (racemic)
inhibition [20]: inactive

O=C(Nc1ccccc1C(=O)NC(CCCc1ccccc1)C(=O)O)c1cc2ccccc2[nH]1 (racemic)
IC50 ([1]; read-out: IC50): 600 nM | IC50 [2]: 107 nM | Ratio IC50 [18]: 6

CC(CCc1ccccc1)NC(=O)c1ccccc1NC(=O)c1cc2ccccc2[nH]1 (racemic)
IC50 [1]: Not Active | inhibition [21]: 36%

O=C(Nc1ccccc1NC(=O)C(CCc1ccccc1)C(=O)O)c1cc2ccccc2[nH]1 (racemic)
IC50 ([1]; read-out: IC50): 6200 nM | IC50 [2]: 717 nM | Ratio IC50 [18]: 8

CCOC(=O)C(CCc1ccccc1)NC(=O)c1ccccc1NC(=O)c1cc2ccccc2[nH]1 (racemic)
IC50 [1]: Not Active | inhibition [20]: 24%

O=C(Nc1ccccc1C(=O)NC(CCc1ccccc1)C(=O)O)c1cc2ccccc2[nH]1 (racemic)
IC50 ([1]; read-out: IC50): 5100 nM | IC50 [2]: 15.7 nM | Ratio IC50 [18]: 324 | Ki [3]: 3.9 nM | Ki [4]: 15300 nM | Ratio Ki (Homo sapiens): 3900 | IC50 [5]: 48.9 nM | inhibition [6]: Active

O=C(Nc1ccccc1C(=O)N[C@@H](CCc1ccccc1)C(=O)O)c1cc2ccccc2[nH]1
IC50 ([1]; read-out: IC50): 7900 nM | IC50 [2]: 313 nM | Ki [3]: 973 nM | Ki [4]: 1000 nM | IC50 [5]: 420 nM | inhibition [6]: Active

O=C(Nc1ccccc1C(=O)NC(CCCCc1ccccc1)C(=O)O)c1cc2ccccc2[nH]1 (racemic)
inhibition [21]: 39%

O=C(Nc1ccccc1C(=O)NC(C(=O)O)c1ccccc1)c1cc2ccccc2[nH]1 (racemic)
IC50 [2]: 317 nM
